{"source": "paper PMC8157486", "about": "(Chemical Science, 2020)", "key": {"[1]": {"biological_target": "T1, full-length recombinant MrkA protein (Klebsiella pneumoniae, UniProt P12267)", "T1 sequence (P12267 23-202)": "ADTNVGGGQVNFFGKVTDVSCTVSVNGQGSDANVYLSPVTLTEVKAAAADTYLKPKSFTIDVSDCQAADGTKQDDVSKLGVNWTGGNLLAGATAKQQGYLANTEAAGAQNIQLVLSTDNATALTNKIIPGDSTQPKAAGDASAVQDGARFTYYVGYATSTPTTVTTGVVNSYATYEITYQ", "test": "Sandwich ELISA: immobilised biotinylated PCC captures full-length MrkA", "assay_type": "binding", "procedure,_shortened": "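NeutrAvidin-coated wells were loaded with 2 μM biotinylated PCC (2 h, room temperature), then blocked overnight in 5% milk at 4 °C. Recombinant MrkA (N-terminal 6xHis-SUMO tag) was titrated for 1 h, followed by rabbit anti-His pAb (1:5000, 1 h) and anti-rabbit HRP (1:2000, 1 h). Peroxidase substrate developed for 1–40 min and was quenched with 1 M H2SO4.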"}, "[2]": {"test_system": "MrkA-producing multidrug-resistant K. pneumoniae (strains BAA 1705 & 2146)", "test": "Whole-cell ELISA, biotinylated PCC binding", "assay_type": "cell-based, Klebsiella pneumoniae", "conditions": "Fig. 5C; for binding selectivity towards MrkA-expressing K. pneumoniae cells versus non-target bacteria: whole-cell ELISA versus E. coli and S. Typhimurium; for whole-cell ELISA signal (SAv-HRP, 450 nm): biotinylated PCC at 5 μM", "procedure,_shortened": "(§1)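 10^8 bacteria per test, from overnight cultures at 37 °C with shaking in G-CAA (promotes MrkA) or LB medium. Blocked in PBS-1% BSA (1 h, 37 °C), then incubated with biotinylated PCC in PBS-BSA (1 h, 37 °C). Washed thrice, then streptavidin-HRP (1:1000, 1 h, 37 °C). Developed with TMB, quenched with 2 N H2SO4, absorbance read at 450 nm.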"}, "[3]": {"test_system": "wild type MrkA-expressing KPPR1 cells (ATCC 43816)", "test": "Whole-cell ELISA, biotinylated PCC binding", "assay_type": "cell-based, Klebsiella pneumoniae", "conditions": "biotinylated PCC at 5 μM down to 5 nM; cells cultured in G-CAA media; 1 h 37 °C", "procedure,_shortened": "as §1"}, "[4]": {"test_system": "MrkA-knockout KPPR1 cells", "test": "Whole-cell ELISA, biotinylated PCC binding", "assay_type": "cell-based, Klebsiella pneumoniae", "conditions": "mrkA (with mrkB and mrkC) knocked out", "procedure,_shortened": "as §1"}, "[5]": {"test_system": "Escherichia coli (E. coli)", "test": "Whole-cell ELISA, biotinylated PCC binding", "assay_type": "cell-based", "conditions": "biotinylated PCC at 5 μM; does not express MrkA; Fig. 5C", "procedure,_shortened": "as §1"}, "[6]": {"test_system": "Salmonella enterica serovar Typhimurium (S. Typhimurium)", "test": "Whole-cell ELISA, biotinylated PCC binding", "assay_type": "cell-based", "conditions": "biotinylated PCC at 5 μM; does not express MrkA; Fig. 5C", "procedure,_shortened": "as §1"}, "[7]": {"test_system": "K. pneumoniae cells (strain BAA 1705)", "test": "Whole-cell ELISA on cells cultured in G-CAA media or LB", "assay_type": "cell-based, Klebsiella pneumoniae", "conditions": "biotinylated PCC at 50 μM; Fig. S7B"}, "[8]": {"test_system": "K. pneumoniae cells (strain BAA 2146)", "test": "Flow cytometry antibody recruitment", "assay_type": "cell-based, Klebsiella pneumoniae", "conditions": ">18 000 single cells", "procedure,_shortened": "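Cells grown overnight in G-CAA medium, washed, and incubated with DNP-conjugated PCC. After a wash they were stained with Alexafluor488-labelled anti-DNP antibody, washed, resuspended in PBS and held 2 d at 4 °C. Cytometer calibrated with 3.5 μm fluorescent beads. Excitation 488 nm, emission 530 nm. Gated on single cells, with an unstained FMO control setting the DNP+ gate.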"}, "[9]": {"test_system": "K. pneumoniae cells (strain BAA 1705)", "test": "Gentamicin protection assay: phagocytosis and opsonophagocytic killing", "assay_type": "cell-based, Klebsiella pneumoniae", "conditions": "for colony counts at 1 h (phagocytosis), control treatments: AR-PCC only (5 μM, no anti-DNP) or anti-DNP antibody only, triplicate", "procedure,_shortened": "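Bacteria opsonized with DNP-PCC (5 μM, PBS-1% BSA, 1 h, 37 °C), then anti-DNP (1:1000, 1 h, 37 °C). They infected immortalised mouse BMDMs (RPMI, 10% serum) at MOI 50 for 0.5 h at 37 °C. After washing, gentamicin 100 μg ml−1 was added. At 1 h and 24 h, macrophages were lysed in 0.2% Triton X-100 and CFU plated on LB agar. Triplicate.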"}}, "note": "“Also recorded” adds a separate entry of the source. Bridge positions count the residues as written; N and C are the ends. Square brackets hold non-standard residues; d marks the D form. Triazole bridges read from a SMILES are 1,4-linked. Peptide text beside a SMILES is read from it. * marks the point of attachment. Biotin = O=C1N[C@H]2[C@H](CS[C@H]2CCCCC(=O)*)N1; Lys(N3) = [N-]=[N+]=NCCCC[C@H](N)C(=O)O; PEG5 = NCCOCCOCCOCCOCCOCCC(=O)O; Pra = C#CC[C@H](N)C(=O)O"}
{"compound": "2: L-to-A substitution analogue of cy(LLFFF) (ALFFF; macrocycle closed by azidolysine-propargylglycine cyclization; N-terminal Biotin-peg group) [Compound 2]", "values": [{"measurement": "MrkA binding (ELISA signal) compared to unmodified cy(LLFFF), alanine scan", "setting": "[1]; full-length MrkA, N-terminal Biotin-peg PCCs, Fig. 4A", "result": "Modestly lower binding"}]}
{"compound": "17: cy(LLFFF) with a hexa-arginine tag (RRRRRRLLFFF; LLFFF closed into a macrocycle by azidolysine-propargylglycine cyclization; N-terminal Biotin-peg group) [Compound 17]", "values": [{"measurement": "binding of MrkA protein in mouse sera", "setting": "[1]; MrkA protein at 250 nM in solutions of 10 and 100% mouse sera, Fig. 4B inset, listed as cy(LLFFF)+R6", "result": "bound MrkA protein in solutions of 10 and 100% mouse sera, albeit at lower levels versus in 0% serum; also recorded: binds MrkA protein in the context of sera"}, {"measurement": "binding selectivity towards MrkA-expressing K. pneumoniae cells versus non-target bacteria", "setting": "[2]", "result": "similarly high selectivity"}]}
{"compound": "CC(C)C[C@@H]1NC(=O)[C@@H](NC(=O)CCOCCOCCOCCOCCOCCNC(=O)CCCC[C@@H]2SC[C@@H]3NC(=O)N[C@@H]32)Cc2cn(nn2)CCCC[C@@H](C(N)=O)NC(=O)[C@H](Cc2ccccc2)NC(=O)[C@H](Cc2ccccc2)NC(=O)[C@H](Cc2ccccc2)NC(=O)[C@H](CC(C)C)NC1=O", "note": "[cy(LLFFF)] ({Biotin-PEG5}-[Pra]LLFFF[Lys(N3)]-NH2; triazole 1-7)", "values": [{"measurement": "whole-cell ELISA signal (SAv-HRP, 450 nm)", "setting": "[3]", "result": "strong signals"}, {"measurement": "whole-cell ELISA signal (SAv-HRP, 450 nm)", "setting": "[4]", "result": "ELISA intensities comparable to baseline"}, {"measurement": "whole-cell ELISA signal (SAv-HRP, 450 nm)", "setting": "[2]", "result": "strong signals"}, {"measurement": "binding selectivity towards MrkA-expressing K. pneumoniae cells versus non-target bacteria", "setting": "[2]", "result": "excellent binding selectivity"}, {"measurement": "whole-cell ELISA signal (SAv-HRP, 450 nm)", "setting": "[5]", "result": "only weak signals"}, {"measurement": "whole-cell ELISA signal (SAv-HRP, 450 nm)", "setting": "[6]", "result": "only weak signals"}, {"measurement": "whole-cell ELISA binding, G-CAA versus LB culture", "setting": "[7]", "result": "bound K. pneumoniae cells regardless of MrkA-expression level"}]}
{"compound": "cy(HNGPT)-DNP (sidechain bridge or staple)", "values": [{"measurement": "fluorescence intensity (Alexafluor 488 anti-DNP), flow cytometry", "setting": "[8]; control AR-PCC at 50 μM plus anti-DNP, predominantly", "result": "< 1.0 × 10^1"}]}
{"compound": "cy(LLFFA) (sidechain bridge or staple)", "values": [{"measurement": "whole-cell ELISA signal (SAv-HRP, 450 nm)", "setting": "[3]", "result": "much lower intensities"}, {"measurement": "whole-cell ELISA signal (SAv-HRP, 450 nm)", "setting": "[4]", "result": "ELISA intensities comparable to baseline"}, {"measurement": "whole-cell ELISA signal (SAv-HRP, 450 nm)", "setting": "[2]", "result": "low signals"}, {"measurement": "whole-cell ELISA signal (SAv-HRP, 450 nm)", "setting": "[5]", "result": "low signals"}, {"measurement": "whole-cell ELISA signal (SAv-HRP, 450 nm)", "setting": "[6]", "result": "low signals"}, {"measurement": "whole-cell ELISA binding, G-CAA versus LB culture", "setting": "[7]", "result": "bound K. pneumoniae cells regardless of MrkA-expression level"}]}
{"compound": "cy(LLFFA)-DNP (sidechain bridge or staple)", "values": [{"measurement": "colony counts at 1 h (phagocytosis), control treatments", "setting": "[9]", "result": "None of these treatments elicited phagocytosis above the basal level"}]}
{"compound": "cy(LLFFF)+R6-DNP (sidechain bridge or staple)", "values": [{"measurement": "colony counts at 1 h (phagocytosis), control treatments", "setting": "[9]", "result": "None of these treatments elicited phagocytosis above the basal level"}]}
{"compound": "cy(LLFFF)-DNP (sidechain bridge or staple)", "values": [{"measurement": "fluorescence (Alexafluor 488 anti-DNP), flow cytometry, versus controls", "setting": "[8]; AR-PCC at 1 or 5 μM plus secondary antibody", "result": "much higher fluorescence"}, {"measurement": "colony counts at 24 h (opsonophagocytic killing)", "setting": "[9]; 24 h of incubation, AR-PCC 5 μM plus anti-DNP", "result": "little to no cell counts"}, {"measurement": "colony counts at 1 h (phagocytosis), control treatments", "setting": "[9]", "result": "None of these treatments elicited phagocytosis above the basal level"}]}
